One data set has as its system RAW264.7. Description: Cytotoxicity against mouse RAW264.7 cells assessed as cell viability at 1 to 5 uM incubated for 24 hrs by MTS assay. The class given is cell-based. The following applies: raw264.7, 24 h. The procedure, abridged:
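RAW264.7 macrophages (passage 5–16) were grown in DMEM GlutaMAX with 10% FBS at 37 °C and 5% CO₂, then seeded at 25,000 cells/cm². The next day, medium was replaced with inhibitor-containing medium for 24 h at 37 °C. MTS reagent was added for 2 h at 37 °C in the dark. Absorbance was read at 490 nm and expressed as % of control.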

Data set [1] concerns the target T1, Histone deacetylase 3 (Mus musculus) (UniProt O88895).
T1 sequence (whole entry): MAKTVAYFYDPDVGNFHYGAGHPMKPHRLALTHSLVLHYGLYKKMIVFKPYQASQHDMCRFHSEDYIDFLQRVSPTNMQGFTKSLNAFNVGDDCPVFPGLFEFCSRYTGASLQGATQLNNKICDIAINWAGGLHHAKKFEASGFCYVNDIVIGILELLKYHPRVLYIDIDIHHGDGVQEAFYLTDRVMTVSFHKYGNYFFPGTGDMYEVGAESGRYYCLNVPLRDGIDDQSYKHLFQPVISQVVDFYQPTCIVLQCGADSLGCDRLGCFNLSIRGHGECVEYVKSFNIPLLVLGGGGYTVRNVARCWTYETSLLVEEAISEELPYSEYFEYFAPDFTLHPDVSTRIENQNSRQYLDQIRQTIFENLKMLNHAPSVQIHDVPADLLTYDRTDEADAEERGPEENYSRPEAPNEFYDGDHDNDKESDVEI
Description: Inhibition of HDAC3 in LPS/IFNgamma-stimulated mouse RAW blue cells assessed as NFkappaB transcriptional activity measured as SEAP activity at 1 to 5 uM pretreated for 16 hrs followed by LPS stimulation and measured after 4 hrs by quanti blue reagent-based reporter gene assay. The procedure, abridged:
(§1)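 NF-κB SEAP reporter assay in RAW264.7-derived RAW-Blue cells (passage 4–14), seeded at about 550,000 cells/mL. Cells were pre-incubated with inhibitor for 16 h, then stimulated with 10 ng/mL LPS/IFNγ for 4 h. Supernatant was mixed 1:9 into QUANTI-Blue and incubated 3 h at 37 °C; absorbance was read at 650 nm as % of control. Mean ± SD of 3 independent experiments.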

Data set [2] addresses T1, Histone deacetylase 3 (Mus musculus). Description: Inhibition of HDAC3 in LPS/IFNgamma-stimulated mouse RAW264.7 cells assessed as TNF-alpha gene expression at 1 uM pretreated for 16 hrs followed by LPS stimulation and measured after 4 hrs by RT-qPCR analysis. The class given is cell-based. The procedure, abridged:
(§2)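 RAW264.7 cells were treated with inhibitor for 20 h in total, with LPS/IFNγ added for the final 4 h; vehicle was a proportional DMSO dilution. Cells were washed twice with DPBS, total RNA was isolated, and IL10, iNOS, IL6 and TNFα transcripts were quantified by RT-qPCR relative to vehicle. Mean ± SD of 2–3 independent experiments.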

Data set [3] shares this target. Description: Inhibition of HDAC3 in LPS/IFNgamma-stimulated mouse RAW264.7 cells assessed as IL-6 gene expression at 1 uM pretreated for 16 hrs followed by LPS stimulation and measured after 4 hrs by RT-qPCR analysis. The class given is cell-based. The method in brief: as §2
For data set [4] the target is unchanged. As to the kind of experiment: Inhibition of HDAC3 in LPS/IFNgamma-stimulated mouse RAW264.7 cells assessed as iNOS gene expression at 1 uM pretreated for 16 hrs followed by LPS stimulation and measured after 4 hrs by RT-qPCR analysis. The data set is classed as cell-based. The procedure, abridged: as §2
Data set [5] shares this target. As to the kind of experiment: Inhibition of HDAC3 in LPS/IFNgamma-stimulated mouse RAW264.7 cells assessed as IL-10 gene expression at 1 uM pretreated for 16 hrs followed by LPS stimulation and measured after 4 hrs by RT-qPCR analysis. The data set is classed as cell-based. The procedure, abridged: as §2
A further data set addresses Histone deacetylase 1 (Homo sapiens, UniProt Q13547). Description: Inhibition of human recombinant C-terminal His/FLAG-tagged HDAC1 using Boc-Lys-(epsilon-Ac)-AMC as fluorogenic substrate incubated for 90 mins by fluorescence based assay.
For a further data set, the target named is Histone deacetylase 2 (Homo sapiens, UniProt Q92769). Description: Inhibition of human recombinant C-terminal FLAG-tagged HDAC2 using Boc-Lys-(epsilon-Ac)-AMC as fluorogenic substrate incubated for 90 mins by fluorescence based assay.
Data set [6] has as its target Histone deacetylase 3/Nuclear receptor corepressor 2 (HDAC3/NCoR2) (Homo sapiens, UniProt O15379). As to the kind of experiment: Inhibition of human recombinant C-terminal His-tagged HDAC3/NCOR2 using Boc-Lys-(epsilon-Ac)-AMC as fluorogenic substrate incubated for 90 mins by fluorescence based assay. The data set is classed as protein-complex assay.
The species named for data set [7] is Homo sapiens. As to the kind of experiment: Selectivity ratio of IC50 for human recombinant C-terminal His-tagged HDAC3/NCOR2 to IC50 for human recombinant C-terminal His/FLAG-tagged HDAC1. The method in brief: (§3)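 Fluorogenic assay using human recombinant HDAC1 (FLAG/His), HDAC2 (FLAG) or HDAC3/NcoR2 (His) in pH 8.0 Tris buffer with NaCl, KCl, MgCl₂, 0.01% Triton-X and 1 mg/mL BSA. Enzyme, inhibitor dilutions and Boc-Lys(ε-Ac)-AMC were incubated 90 min at 37 °C. Trypsin/200 μM vorinostat stop solution was added for 30 min, then fluorescence read (ex 370/em 460 nm). IC50s came from curve fits; the ratio is HDAC3 IC50 over HDAC2 or HDAC1 IC50.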

Data set [8] is filed under the species Homo sapiens. Description: Selectivity ratio of IC50 for human recombinant C-terminal His-tagged HDAC3/NCOR2 to IC50 for human recombinant C-terminal FLAG-tagged HDAC2. The procedure, abridged: as §3
In data set [9] the target is T2, Histone deacetylase 1/2 (Mus musculus) (UniProt O09106+P70288). As to the kind of experiment: Inhibition of HDAC1/2 in LPS/IFNgamma-stimulated mouse RAW264.7 cells assessed as upregulation of TNF-alpha gene expression at pretreated for 16 hrs followed by LPS stimulation and measured after 4 hrs by RT-qPCR analysis. The class given is cell-based. The procedure, abridged: as §2

The target of data set [10] is T2, Histone deacetylase 1/2 (Mus musculus). As to the kind of experiment: Inhibition of HDAC1/2 in LPS/IFNgamma-stimulated mouse RAW264.7 cells assessed as upregulation of IL-6 gene expression at pretreated for 16 hrs followed by LPS stimulation and measured after 4 hrs by RT-qPCR analysis. The data set is classed as cell-based. The method in brief: as §2
Data set [11] has the same target. As to the kind of experiment: Inhibition of HDAC1/2 in LPS/IFNgamma-stimulated mouse RAW264.7 cells assessed as upregulation of iNOS gene expression at pretreated for 16 hrs followed by LPS stimulation and measured after 4 hrs by RT-qPCR analysis. The class given is cell-based. The method in brief: as §2
The target is the same in data set [12]. Description: Inhibition of HDAC1/2 in LPS/IFNgamma-stimulated mouse RAW264.7 cells assessed as upregulation of IL-10 gene expression at pretreated for 16 hrs followed by LPS stimulation and measured after 4 hrs by RT-qPCR analysis. The data set is classed as cell-based. The procedure, abridged: as §2
Data set [13] concerns the target Histone deacetylase 1 (Mus musculus) (UniProt O09106). As to the kind of experiment: Inhibition of HDAC1 in LPS/IFNgamma-stimulated mouse RAW blue cells assessed as upregulation of NFkappaB transcriptional activity by measuring increase in SEAP activity at 1 to 5 uM pretreated for 16 hrs followed by LPS stimulation and measured after 4 hrs by quanti blue reagent-based reporter gene assay. The procedure, abridged:
as §1

Data set [14] concerns the target T2, Histone deacetylase 1/2 (Mus musculus). Description: Inhibition of HDAC1/2 in LPS/IFNgamma-stimulated mouse RAW264.7 cells assessed as upregulation of TNF-alpha gene expression at 1 to 5 uM pretreated for 16 hrs followed by LPS stimulation and measured after 4 hrs by RT-qPCR analysis. The class given is cell-based. The procedure, abridged: as §2
For data set [15] the target is unchanged. Description: Inhibition of HDAC1/2 in LPS/IFNgamma-stimulated mouse RAW264.7 cells assessed as upregulation of IL-6 gene expression at 1 to 5 uM pretreated for 16 hrs followed by LPS stimulation and measured after 4 hrs by RT-qPCR analysis. The class given is cell-based. The procedure, abridged:
as §2

For data set [16] the target is unchanged. As to the kind of experiment: Inhibition of HDAC1/2 in LPS/IFNgamma-stimulated mouse RAW264.7 cells assessed as upregulation of iNOS gene expression at 1 to 5 uM pretreated for 16 hrs followed by LPS stimulation and measured after 4 hrs by RT-qPCR analysis. The data set is classed as cell-based. The method in brief:
as §2

The target is the same in data set [17]. As to the kind of experiment: Inhibition of HDAC1/2 in LPS/IFNgamma-stimulated mouse RAW264.7 cells assessed as upregulation of IL-10 gene expression at 1 to 5 uM pretreated for 16 hrs followed by LPS stimulation and measured after 4 hrs by RT-qPCR analysis. The data set is classed as cell-based. The method in brief: as §2

The source made the active and inactive calls. The calls are words filed in the database; no cut-off is given here.

T2 sequence (O09106 whole entry, looked up): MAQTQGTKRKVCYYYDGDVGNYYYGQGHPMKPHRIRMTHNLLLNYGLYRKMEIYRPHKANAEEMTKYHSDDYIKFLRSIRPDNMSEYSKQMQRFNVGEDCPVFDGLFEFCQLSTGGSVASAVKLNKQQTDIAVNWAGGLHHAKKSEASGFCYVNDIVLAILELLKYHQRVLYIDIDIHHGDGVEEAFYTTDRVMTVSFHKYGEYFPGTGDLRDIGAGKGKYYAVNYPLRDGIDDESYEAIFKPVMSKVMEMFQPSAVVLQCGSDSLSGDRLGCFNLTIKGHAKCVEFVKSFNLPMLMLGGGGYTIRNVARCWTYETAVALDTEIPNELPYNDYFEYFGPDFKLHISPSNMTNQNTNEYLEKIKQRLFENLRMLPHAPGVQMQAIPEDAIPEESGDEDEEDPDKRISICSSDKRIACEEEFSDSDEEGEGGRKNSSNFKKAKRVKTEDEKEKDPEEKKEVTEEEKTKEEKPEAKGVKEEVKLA
T2 sequence (P70288 whole entry, looked up): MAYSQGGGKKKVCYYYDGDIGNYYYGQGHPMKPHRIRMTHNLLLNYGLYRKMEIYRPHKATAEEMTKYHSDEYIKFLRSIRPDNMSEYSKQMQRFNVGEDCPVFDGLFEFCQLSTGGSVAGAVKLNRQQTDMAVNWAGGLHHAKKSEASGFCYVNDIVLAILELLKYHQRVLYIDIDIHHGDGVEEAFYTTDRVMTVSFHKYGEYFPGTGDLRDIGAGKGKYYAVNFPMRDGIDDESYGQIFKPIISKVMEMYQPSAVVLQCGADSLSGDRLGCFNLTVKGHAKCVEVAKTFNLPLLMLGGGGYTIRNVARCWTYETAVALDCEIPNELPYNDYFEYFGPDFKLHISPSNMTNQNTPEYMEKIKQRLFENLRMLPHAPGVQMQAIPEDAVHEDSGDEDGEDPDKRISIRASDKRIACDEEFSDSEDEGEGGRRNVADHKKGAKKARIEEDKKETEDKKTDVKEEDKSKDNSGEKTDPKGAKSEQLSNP
Chain of Histone deacetylase 3/Nuclear receptor corepressor 2 (HDAC3/NCoR2) (O15379 whole entry): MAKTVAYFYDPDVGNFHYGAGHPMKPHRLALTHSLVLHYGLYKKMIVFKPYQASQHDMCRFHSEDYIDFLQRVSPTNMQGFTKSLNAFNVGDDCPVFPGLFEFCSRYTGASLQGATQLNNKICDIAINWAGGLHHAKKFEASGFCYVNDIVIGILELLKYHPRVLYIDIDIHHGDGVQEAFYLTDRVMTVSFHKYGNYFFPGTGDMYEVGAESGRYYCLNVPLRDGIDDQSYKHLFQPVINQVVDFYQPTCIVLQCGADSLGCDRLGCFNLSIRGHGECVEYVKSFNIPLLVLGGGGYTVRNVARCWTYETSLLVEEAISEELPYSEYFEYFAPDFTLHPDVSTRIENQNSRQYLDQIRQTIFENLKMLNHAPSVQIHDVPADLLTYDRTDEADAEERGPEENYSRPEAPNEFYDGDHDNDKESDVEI
Chain of Histone deacetylase 3/Nuclear receptor corepressor 2 (HDAC3/NCoR2) (Q9Y618 whole entry, further chain): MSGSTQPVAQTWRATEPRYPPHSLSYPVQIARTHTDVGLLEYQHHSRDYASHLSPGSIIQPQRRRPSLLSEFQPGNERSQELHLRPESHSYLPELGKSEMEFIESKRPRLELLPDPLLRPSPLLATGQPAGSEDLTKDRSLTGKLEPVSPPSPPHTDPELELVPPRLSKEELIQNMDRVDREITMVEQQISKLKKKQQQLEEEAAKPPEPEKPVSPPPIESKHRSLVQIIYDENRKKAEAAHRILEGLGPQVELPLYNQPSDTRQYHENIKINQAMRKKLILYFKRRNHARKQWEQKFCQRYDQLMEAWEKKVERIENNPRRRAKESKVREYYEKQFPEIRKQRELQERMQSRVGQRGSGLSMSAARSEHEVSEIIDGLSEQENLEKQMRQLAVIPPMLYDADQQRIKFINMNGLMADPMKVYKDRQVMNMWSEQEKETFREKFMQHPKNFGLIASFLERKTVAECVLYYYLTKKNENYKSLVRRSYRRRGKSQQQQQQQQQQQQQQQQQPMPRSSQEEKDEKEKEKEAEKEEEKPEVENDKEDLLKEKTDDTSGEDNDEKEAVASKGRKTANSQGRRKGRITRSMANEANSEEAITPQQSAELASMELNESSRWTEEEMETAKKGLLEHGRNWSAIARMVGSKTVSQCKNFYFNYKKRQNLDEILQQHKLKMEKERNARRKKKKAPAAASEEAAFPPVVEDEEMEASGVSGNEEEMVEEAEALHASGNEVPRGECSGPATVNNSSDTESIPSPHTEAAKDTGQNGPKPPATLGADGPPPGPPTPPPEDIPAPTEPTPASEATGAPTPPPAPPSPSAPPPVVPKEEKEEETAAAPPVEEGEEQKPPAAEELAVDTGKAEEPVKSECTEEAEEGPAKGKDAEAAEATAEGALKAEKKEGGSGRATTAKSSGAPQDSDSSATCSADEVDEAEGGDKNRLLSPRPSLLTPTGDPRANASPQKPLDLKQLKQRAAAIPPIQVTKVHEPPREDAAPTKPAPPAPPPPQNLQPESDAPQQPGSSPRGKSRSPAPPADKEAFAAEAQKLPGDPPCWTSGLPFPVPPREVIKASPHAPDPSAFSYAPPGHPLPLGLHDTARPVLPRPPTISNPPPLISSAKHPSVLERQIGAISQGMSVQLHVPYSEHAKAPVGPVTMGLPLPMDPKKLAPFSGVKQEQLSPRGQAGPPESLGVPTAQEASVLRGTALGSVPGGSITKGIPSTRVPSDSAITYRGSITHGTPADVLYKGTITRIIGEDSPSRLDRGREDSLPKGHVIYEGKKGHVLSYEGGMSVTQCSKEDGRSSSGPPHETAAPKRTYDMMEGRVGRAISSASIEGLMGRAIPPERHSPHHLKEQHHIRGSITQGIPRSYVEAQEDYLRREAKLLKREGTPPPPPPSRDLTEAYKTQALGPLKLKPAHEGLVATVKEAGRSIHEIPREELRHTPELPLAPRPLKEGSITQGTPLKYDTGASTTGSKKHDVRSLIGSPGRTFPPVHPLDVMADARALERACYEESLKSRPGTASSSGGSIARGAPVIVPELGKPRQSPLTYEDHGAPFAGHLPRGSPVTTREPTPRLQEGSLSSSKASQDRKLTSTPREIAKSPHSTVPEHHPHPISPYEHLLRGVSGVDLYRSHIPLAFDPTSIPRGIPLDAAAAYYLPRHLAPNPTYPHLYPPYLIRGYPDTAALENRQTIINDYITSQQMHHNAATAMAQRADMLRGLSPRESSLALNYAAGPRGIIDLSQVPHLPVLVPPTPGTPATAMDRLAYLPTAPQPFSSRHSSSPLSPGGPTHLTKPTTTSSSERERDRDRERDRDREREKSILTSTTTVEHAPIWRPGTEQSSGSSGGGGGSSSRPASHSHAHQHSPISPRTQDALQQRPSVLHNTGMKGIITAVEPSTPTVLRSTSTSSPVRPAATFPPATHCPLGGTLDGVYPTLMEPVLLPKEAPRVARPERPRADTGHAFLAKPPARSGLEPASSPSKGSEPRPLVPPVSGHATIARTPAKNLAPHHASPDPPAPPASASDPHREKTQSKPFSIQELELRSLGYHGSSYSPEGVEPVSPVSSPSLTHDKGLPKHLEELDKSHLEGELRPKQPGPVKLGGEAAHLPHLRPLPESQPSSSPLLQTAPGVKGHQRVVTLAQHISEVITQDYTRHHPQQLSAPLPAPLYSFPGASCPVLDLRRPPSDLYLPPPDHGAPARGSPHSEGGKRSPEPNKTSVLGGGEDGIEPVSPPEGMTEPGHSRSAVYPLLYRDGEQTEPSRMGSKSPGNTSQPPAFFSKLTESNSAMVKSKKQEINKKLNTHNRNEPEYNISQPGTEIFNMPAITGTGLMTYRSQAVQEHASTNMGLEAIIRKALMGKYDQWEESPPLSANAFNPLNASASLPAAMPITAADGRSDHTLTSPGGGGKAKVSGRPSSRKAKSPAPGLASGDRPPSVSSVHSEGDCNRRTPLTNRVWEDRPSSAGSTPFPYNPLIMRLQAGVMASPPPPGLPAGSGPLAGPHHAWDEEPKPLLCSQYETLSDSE
Chain of Histone deacetylase 2 (Q92769 whole entry): as the sequence (P70288 whole entry, looked up) above, with A289V, P477T, A480T counted along it
Chain of Histone deacetylase 1 (Q13547 whole entry): as the sequence (O09106 whole entry, looked up) above, with K8R, E399D, D424E counted along it
Chain of Histone deacetylase 1 (Mus musculus) (O09106 whole entry): as the sequence (O09106 whole entry, looked up) above

`Nc1cc(F)ccc1NC(=O)/C=C/c1cnn(C/C=C/c2ccccc2)c1`: the Activity entry in the data set on RAW264.7 is on record as “Non-Toxic”. Moreover, the outcome in data set [1], in data set [2], in data set [3], in data set [4] and in data set [5] was inactive.
Turning to `Nc1ccccc1NC(=O)c1ccc(CNc2ccccc2)cc1`, the values for the IC50 (on Histone deacetylase 1; at Histone deacetylase 2; in [6]) were 1000 nM, 1400 nM and 600 nM, respectively.
As to `C[C@H](Nc1ccccc1)c1ccc(C(=O)Nc2ccccc2N)cc1`, the IC50 was found to be 2400 nM at Histone deacetylase 1, 8300 nM on Histone deacetylase 2 and 11000 nM in data set [6]. In the data set with RAW264.7, the Activity result is “Non-Toxic”.
Regarding `CC(Nc1ccccc1)c1ccc(C(=O)Nc2ccccc2N)cc1` (stereo not drawn), the IC50 was determined as 2300 nM at Histone deacetylase 1, 7000 nM on Histone deacetylase 2 and 8500 nM in [6]. Also, the results for the Ratio IC50 in the data set listed under Homo sapiens [7] and in the data set filed under Homo sapiens [8] were 3.7 and 1.2, respectively. Moreover, in the data set on RAW264.7, the Activity result is “Non-Toxic”. The outcome in data set [9], in data set [10], in [11] and in data set [12] was Active.
For the compound `Nc1ccccc1NC(=O)c1ccc(CNC(=O)OCc2cccnc2)cc1` [ENTINOSTAT], the Activity result in the data set on RAW264.7 is “Non-Toxic”.
For `Nc1ccccc1NC(=O)CCCCNC(=O)c1ccccc1`, in the data set on RAW264.7, the Activity entry was “Non-Toxic”.
As to `Nc1ccccc1NC(=O)CCCCCC(=O)c1ccccc1`, the IC50 is 1900 nM on Histone deacetylase 1, 3700 nM at Histone deacetylase 2 and 1200 nM in [6].
For the compound `CN(Cc1ccc(C(=O)Nc2ccccc2N)cc1)c1ccccc1`, the IC50 at Histone deacetylase 1 amounted to 1000 nM; on Histone deacetylase 2 it was 500 nM; in data set [6] it was 2800 nM.
Regarding `C[C@@H](Nc1ccccc1)c1ccc(C(=O)Nc2ccccc2N)cc1`, the IC50 worked out at 1300 nM on Histone deacetylase 1, 4200 nM on Histone deacetylase 2 and 5000 nM in data set [6]. For the same compound, the Activity result with RAW264.7 is listed as “Non-Toxic”. The outcome in [13], in data set [14], in [15], in data set [16] and in data set [17] was Active.
Regarding `Nc1ccccc1NC(=O)c1ccc(C(=O)Nc2ccccc2)cc1`, the IC50 stood at 3000 nM on Histone deacetylase 1, 5400 nM on Histone deacetylase 2 and 16000 nM in data set [6]. For the same compound, the Ratio IC50 was found to be 5.3 in the data set filed under Homo sapiens [7] and 3 in the data set filed under Homo sapiens [8].
With `Nc1ccccc1NC(=O)CCCCCNc1ccccc1`, the IC50 worked out at 1200 nM at Histone deacetylase 1, 1300 nM on Histone deacetylase 2 and 400 nM in data set [6].

Values taken from ChEMBL document CHEMBL4351000, “Inhibitory selectivity among class I HDACs has a major impact on inflammatory gene expression in macrophages” (Eur J Med Chem, 2019).
